Values belong to the compound of their own block, whether it stands above or below them. Active and inactive are the calls of the source. The calls are words filed in the database; no cut-off is given here. Square brackets hold non-standard residues; d marks the D form. Peptide text beside a SMILES is read from it.
Key:
[1] = target: Melanocortin receptor 3 (Mus musculus) (UniProt P33033); assay: Displacement of 125I-NDP-MSH from mouse MC3R expressed in HEK293 cells at 100 uM incubated for 1 hr by gamma counting analysis; type: cell-based
Melanocortin receptor 3 (Mus musculus), sequence (P33033 whole entry): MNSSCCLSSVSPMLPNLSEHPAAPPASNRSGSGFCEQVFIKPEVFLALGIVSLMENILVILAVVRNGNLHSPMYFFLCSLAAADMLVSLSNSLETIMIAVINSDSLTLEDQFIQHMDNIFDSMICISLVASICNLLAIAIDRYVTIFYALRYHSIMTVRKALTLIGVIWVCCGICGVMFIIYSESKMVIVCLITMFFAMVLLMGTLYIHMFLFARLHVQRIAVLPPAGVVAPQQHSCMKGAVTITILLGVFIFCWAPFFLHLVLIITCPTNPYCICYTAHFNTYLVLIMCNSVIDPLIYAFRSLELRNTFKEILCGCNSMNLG
In short: (§1)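 Mouse MC3R-Flag transiently transfected into HEK293 cells using FuGene6 two days before assay. Cells exposed 1 h at 37°C to 125I-NDP-MSH (100,000 cpm/well) plus competitor at 10^-12 to 10^-4 M in DMEM/0.1% BSA, then washed, lysed and gamma counted. Nonspecific binding defined with 10^-6 M NDP-MSH. Duplicates, ≥2 independent experiments.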

[2] = target: Melanocyte-stimulating hormone receptor (Mus musculus) (UniProt Q01727); assay: Agonist activity at mouse MC1R expressed in HEK293 cells assessed as cAMP accumulation incubated for 2 hrs by alphascreen assay relative to Ac-His-DPhe-Arg-Trp-NH2; type: functional, cell-based
Melanocyte-stimulating hormone receptor (Mus musculus), sequence (Q01727 whole entry, looked up): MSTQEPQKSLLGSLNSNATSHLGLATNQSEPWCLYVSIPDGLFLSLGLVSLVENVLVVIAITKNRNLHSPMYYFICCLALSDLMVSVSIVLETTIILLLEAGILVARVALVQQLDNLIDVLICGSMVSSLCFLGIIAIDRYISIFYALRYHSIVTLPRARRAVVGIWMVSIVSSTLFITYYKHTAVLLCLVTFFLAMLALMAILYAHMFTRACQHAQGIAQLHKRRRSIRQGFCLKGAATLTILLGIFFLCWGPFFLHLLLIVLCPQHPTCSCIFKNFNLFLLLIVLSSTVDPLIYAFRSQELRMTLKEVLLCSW
In short: (§2)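 HEK293 cells stably expressing mouse MC1R, MC3R (Flag-tagged), MC4R or MC5R, 10,000 cells/well, stimulated with ligand at 10^-13 to 10^-4 M for 2 h at room temperature in HBSS stimulation buffer with 0.5 mM IBMX, 0.1% BSA, pH 7.4. cAMP read by AlphaScreen competition after a further 2 h with donor beads.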

[3] = target: Melanocortin receptor 5 (Mus musculus) (UniProt P41149); assay: Agonist activity at mouse MC5R expressed in HEK293 cells assessed as cAMP accumulation incubated for 2 hrs by alphascreen assay relative to Ac-His-DPhe-Arg-Trp-NH2; type: functional, cell-based; in short: as §2
Melanocortin receptor 5 (Mus musculus), sequence (P41149 whole entry): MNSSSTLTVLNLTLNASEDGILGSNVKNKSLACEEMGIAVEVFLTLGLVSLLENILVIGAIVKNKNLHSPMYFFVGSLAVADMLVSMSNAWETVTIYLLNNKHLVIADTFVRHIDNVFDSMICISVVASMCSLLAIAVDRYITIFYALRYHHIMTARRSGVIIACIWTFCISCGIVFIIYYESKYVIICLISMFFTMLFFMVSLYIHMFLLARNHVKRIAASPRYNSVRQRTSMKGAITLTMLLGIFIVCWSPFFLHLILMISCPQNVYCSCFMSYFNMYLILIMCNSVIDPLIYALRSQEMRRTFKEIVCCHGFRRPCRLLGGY

[4] = target: Melanocortin receptor 4 (Mus musculus) (UniProt P56450); assay: Agonist activity at mouse MC4R expressed in HEK293 cells assessed as cAMP accumulation incubated for 2 hrs by alphascreen assay relative to Ac-His-DPhe-Arg-Trp-NH2; type: functional, cell-based; in short: as §2
Melanocortin receptor 4 (Mus musculus), sequence (P56450 whole entry): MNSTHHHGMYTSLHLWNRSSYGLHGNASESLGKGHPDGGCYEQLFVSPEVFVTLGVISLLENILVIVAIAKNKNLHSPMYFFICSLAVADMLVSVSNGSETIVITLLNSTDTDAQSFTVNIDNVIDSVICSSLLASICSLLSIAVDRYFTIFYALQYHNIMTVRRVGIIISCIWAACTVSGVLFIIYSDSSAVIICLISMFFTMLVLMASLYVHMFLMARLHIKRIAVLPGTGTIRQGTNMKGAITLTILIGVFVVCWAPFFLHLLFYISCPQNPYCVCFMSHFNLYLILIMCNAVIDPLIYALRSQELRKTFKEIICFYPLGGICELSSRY

[5] = target: Melanocortin receptor 5 (Mus musculus) (UniProt P41149); assay: Agonist activity at mouse MC5R expressed in HEK293 cells assessed as cAMP accumulation at 100 uM incubated for 2 hrs by alphascreen assay; type: functional, cell-based
In short: (§3)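 cAMP response at 100 μM in stably transfected HEK293 cells (mouse MC3R-Flag, MC4R or MC5R), expressed as % of maximal NDP-MSH signal. AlphaScreen readout after 2 h room-temperature stimulation in IBMX-containing HBSS buffer, pH 7.4. Duplicate points, at least three independent experiments.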

[6] = target: Melanocortin receptor 3 (Mus musculus) (UniProt P33033); assay: Agonist activity at mouse MC3R expressed in HEK293 cells assessed as cAMP accumulation at 100 uM incubated for 2 hrs by alphascreen assay; type: functional, cell-based; in short: as §3
Mus musculus [7] = assay: Reduction in food intake in male 129/Sv x C57BL/6J mouse at 2.5 to 5 nmol, icv measured at 2 to 5 hrs post dose; type: functional, organism-based
Mus musculus [8] = assay: Reduction in food intake in female 129/Sv x C57BL/6J mouse at 2.5 to 5 nmol, icv measured at 24 hrs post dose; type: functional, organism-based
In short: (§4)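 Crossover design in mice aged 8 weeks with lateral-ventricle cannulas (placement validated by PYY3-36), chow ad libitum, 12-h light/dark. Single ICV injection of 1.0, 2.5 or 5.0 nmol in 3 µL saline, or saline alone, 2 h before lights out. Food intake and body weight weighed at 0, 2, 4, 6, 8, 24, 48, 72 h. One-way ANOVA with Bonferroni test versus saline.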

Mus musculus [9] = assay: Reduction in food intake in male 129/Sv x C57BL/6J mouse at 2.5 to 5 nmol, icv measured at 24 to 72 hrs post dose; type: functional, organism-based; in short: as §4
Mus musculus [10] = assay: Effect on body weight in female 129/Sv x C57BL/6J mouse at 2.5 to 5 nmol, icv measured at 2 to 72 hrs post dose; type: ADME, organism-based; settings: in vivo, icv_or_intrathecal; in short: as §4
Mus musculus [11] = assay: Toxicity in male 129/Sv x C57BL/6J mouse assessed as drug tolerability at 2.5 and 5 nmol, icv measured at 2 to 72 hrs post dose; type: organism-based; settings: in vivo
Mus musculus [12] = assay: Reduction in food intake in female 129/Sv x C57BL/6J mouse at 2.5 to 5 nmol, icv measured at 2 to 8 hrs post dose; type: functional, organism-based; in short: as §4
Mus musculus [13] = assay: Effect on body weight in male 129/Sv x C57BL/6J mouse at 2.5 to 5 nmol, icv measured at 2 to 72 hrs post dose; type: ADME, organism-based; settings: in vivo, icv_or_intrathecal; in short: as §4
Mus musculus [14] = assay: Reduction in food intake in female 129/Sv x C57BL/6J mouse at 2.5 to 5 nmol, icv measured at 48 to 72 hrs post dose; type: functional, organism-based; in short: as §4
Mus musculus [15] = assay: Reduction in food intake in icv dosed male 129/Sv x C57BL/6J mouse measured at 2 to 72 hrs post dose; type: functional, organism-based; in short: as §4
[16] = target: Melanocortin receptor 3 (Mus musculus) (UniProt P33033); assay: Displacement of 125I-NDP-MSH from mouse MC3R expressed in HEK293 cells incubated for 1 hr by gamma counting analysis relative to Ac-His-DPhe-Arg-Trp-NH2; type: cell-based; in short: as §1
[17] = target: Melanocyte-stimulating hormone receptor (Mus musculus) (UniProt Q01727); assay: Displacement of 125I-NDP-MSH from mouse MC1R expressed in HEK293 cells incubated for 1 hr by gamma counting analysis relative to Ac-His-DPhe-Arg-Trp-NH2; type: cell-based
In short: (§5)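 Whole HEK293 cells stably expressing mouse MC1R or MC4R, grown to 90-100% confluency, incubated 1 h at 37°C in DMEM/0.1% BSA with 125I-NDP-MSH (100,000 cpm/well) and unlabeled ligand at 10^-12 to 10^-4 M. After one wash, cells lysed with NaOH/Triton X-100 and gamma counted. Nonspecific binding defined with 10^-6 M NDP-MSH.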

[18] = target: Melanocortin receptor 4 (Mus musculus) (UniProt P56450); assay: Agonist activity at mouse MC4R expressed in HEK293 cells assessed as cAMP accumulation at 100 uM incubated for 2 hrs by alphascreen assay; type: functional, cell-based; in short: as §3
[19] = target: Melanocortin receptor 4 (Mus musculus) (UniProt P56450); assay: Displacement of 125I-NDP-MSH from mouse MC4R expressed in HEK293 cells incubated for 1 hr by gamma counting analysis relative to Ac-His-DPhe-Arg-Trp-NH2; type: cell-based; in short: as §5

inhibition [1]: 78%
Ratio EC50 [2]: 0.6
Ratio EC50 [3]: 2
Ratio EC50 [4]: 0.7
Structure (SMILES): N=C(N)NCCC[C@H](NC(=O)[C@@H](Cc1ccccc1)NC(=O)[C@H](Cc1cnc[nH]1)NC(=O)COCC(=O)NCCCOCCOCCOCCCN)C(=O)N[C@@H](Cc1c[nH]c2ccccc12)C(N)=O

Ratio EC50 [2]: 3
Structure (SMILES): CC(=O)N[C@H](Cc1cnc[nH]1)C(=O)N[C@H](Cc1ccccc1)C(=O)N[C@@H](CCCNC(=N)N)C(=O)N[C@H](Cc1c[nH]c2ccccc12)C(=O)N1CCC[C@@H]1C(=O)NCC(=O)N1CCC[C@@H]1C(=O)NCC(=O)N1CCC[C@@H]1C(=O)NCC(=O)N1CCC[C@@H]1C(=O)NCC(=O)N1CCC[C@@H]1C(=O)NCC(=O)N1CCC[C@H]1C(=O)NCC(=O)N[C@@H](Cc1cnc[nH]1)C(=O)N[C@H](Cc1ccccc1)C(=O)N[C@@H](CCCNC(=N)N)C(=O)N[C@@H](Cc1c[nH]c2ccccc12)C(N)=O

Activity [5]: 75%
Activity [6]: 45%
Structure (SMILES): CC(=O)N[C@@H](Cc1c[nH]cn1)C(=O)N[C@H](Cc1ccc2ccccc2c1)C(=O)N[C@@H](CCCN=C(N)N)C(=O)N[C@@H](Cc1c[nH]c2ccccc12)C(N)=O

Structure (SMILES): CC(=O)N[C@@H](Cc1cnc[nH]1)C(=O)N[C@H](Cc1ccccc1)C(=O)N[C@@H](CCCNC(=N)N)C(=O)N[C@@H](Cc1c[nH]c2ccccc12)C(=O)NCCCOCCOCCOCCCNC(=O)COCC(=O)N[C@@H](Cc1cnc[nH]1)C(=O)N[C@H](Cc1ccccc1)C(=O)N[C@@H](CCCNC(=N)N)C(=O)N[C@@H](Cc1c[nH]c2ccccc12)C(N)=O
Activity (Mus musculus [7]): Active
Activity (Mus musculus [8]): Active
Activity (Mus musculus [9]): inactive
Activity (Mus musculus [10]): Non-toxic
Activity (Mus musculus [11]): Non-toxic
Activity (Mus musculus [12]): inactive
Activity (Mus musculus [13]): Non-toxic
Activity (Mus musculus [14]): inactive
Activity (Mus musculus [15]): Dose-dependent effect

Ratio EC50 [2]: 0.9
Ratio EC50 [3]: 2
Structure (SMILES): N=C(N)NCCC[C@H](NC(=O)[C@@H](Cc1ccccc1)NC(=O)[C@H](Cc1cnc[nH]1)NC(=O)CNC(=O)[C@@H]1CCCN1C(=O)CNC(=O)[C@@H]1CCCN1C(=O)CNC(=O)[C@@H]1CCCN1C(=O)CNC(=O)[C@@H]1CCCN1C(=O)CNC(=O)[C@@H]1CCCN1C(=O)CNC(=O)[C@@H]1CCCN1)C(=O)N[C@@H](Cc1c[nH]c2ccccc12)C(N)=O (H-PGPGPGPGPGPGH[dF]RW-NH2)

Ratio IC50 [16]: 6
Ratio IC50 [17]: 2
Structure (SMILES): CC(=O)N[C@@H](Cc1cnc[nH]1)C(=O)N[C@H](Cc1ccccc1)C(=O)N[C@@H](CCCNC(=N)N)C(=O)N[C@@H](Cc1c[nH]c2ccccc12)C(=O)NCCCOCCOCCOCCCNC(=O)COCC(N)=O

Activity [18]: 40%
Ratio IC50 [16]: 1
Ratio IC50 [17]: 1
Structure (SMILES): N=C(N)NCCC[C@H](NC(=O)[C@@H](Cc1ccc2ccccc2c1)NC(=O)[C@H](Cc1cnc[nH]1)NC(=O)COCC(=O)NCCCOCCOCCOCCCN)C(=O)N[C@@H](Cc1c[nH]c2ccccc12)C(N)=O

Activity [18]: 20%
Activity [6]: 40%
Ratio IC50 [17]: 2
Structure (SMILES): CC(=O)N[C@@H](Cc1cnc[nH]1)C(=O)N[C@H](Cc1ccc2ccccc2c1)C(=O)N[C@@H](CCCNC(=N)N)C(=O)N[C@@H](Cc1c[nH]c2ccccc12)C(=O)NCCCOCCOCCOCCCNC(=O)COCC(N)=O

inhibition [1]: 60%
Structure (SMILES): CC(=O)N[C@@H](Cc1cnc[nH]1)C(=O)N[C@H](Cc1ccccc1)C(=O)N[C@@H](CCCNC(=N)N)C(=O)N[C@@H](Cc1c[nH]c2ccccc12)C(N)=O

inhibition [1]: 85%
Ratio EC50 [2]: 2
Ratio EC50 [4]: 0.2
Structure (SMILES): CC(=O)N[C@H](Cc1cnc[nH]1)C(=O)N[C@H](Cc1ccccc1)C(=O)N[C@@H](CCCNC(=N)N)C(=O)N[C@H](Cc1c[nH]c2ccccc12)C(=O)N1CCC[C@@H]1C(=O)NCC(=O)N1CCC[C@@H]1C(=O)NCC(=O)N1CCC[C@@H]1C(=O)NCC(=O)N1CCC[C@@H]1C(=O)NCC(=O)N1CCC[C@@H]1C(=O)NCC(=O)N1CCC[C@H]1C(=O)NCC(N)=O

Activity [18]: 85%
Ratio IC50 [19]: 2
Activity [6]: 80%
Ratio IC50 [16]: 4
Structure (SMILES): CC(=O)N[C@@H](Cc1cnc[nH]1)C(=O)N[C@H](Cc1ccc2ccccc2c1)C(=O)N[C@@H](CCCNC(=N)N)C(=O)N[C@@H](Cc1c[nH]c2ccccc12)C(=O)NCCCOCCOCCOCCCNC(=O)COCC(=O)N[C@@H](Cc1cnc[nH]1)C(=O)N[C@H](Cc1ccc2ccccc2c1)C(=O)N[C@@H](CCCNC(=N)N)C(=O)N[C@@H](Cc1c[nH]c2ccccc12)C(N)=O

Source: ChEMBL document CHEMBL3797098, “An in Vitro and in Vivo Investigation of Bivalent Ligands That Display Preferential Binding and Functional Activity for Different Melanocortin Receptor Homodimers” (J Med Chem, 2016)
